These results are taken from ChEMBL document CHEMBL2424582, “Structure-kinetic relationships--an overlooked parameter in hit-to-lead optimization: a case of cyclopentylamines as chemokine receptor 2 antagonists” (J Med Chem, 2013).

Assay [1] has as its target T1, C-C chemokine receptor type 2 (Homo sapiens, UniProt P41597). Nature of the assay: Displacement of [125I]-CCL2 from human CCR2 receptor expressed in human U2OS cell membranes. Put shortly: (§1)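 Membranes from U2OS cells stably expressing human CCR2 were used in a ¹²⁵I-CCL2 displacement binding assay. The cells were grown at 37 °C, 5% CO₂ in McCoy's 5a with 10% FCS plus G418, hygromycin and zeocin selection. Ki was derived from IC₅₀ by the Cheng–Prusoff equation. Weak binders are reported as percent displacement at 1 μM. n = 3.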
For orientation: Displacement assays read how much labelled ligand stays bound in the presence of the test substance.
Target sequence in this assay (P41597 whole entry): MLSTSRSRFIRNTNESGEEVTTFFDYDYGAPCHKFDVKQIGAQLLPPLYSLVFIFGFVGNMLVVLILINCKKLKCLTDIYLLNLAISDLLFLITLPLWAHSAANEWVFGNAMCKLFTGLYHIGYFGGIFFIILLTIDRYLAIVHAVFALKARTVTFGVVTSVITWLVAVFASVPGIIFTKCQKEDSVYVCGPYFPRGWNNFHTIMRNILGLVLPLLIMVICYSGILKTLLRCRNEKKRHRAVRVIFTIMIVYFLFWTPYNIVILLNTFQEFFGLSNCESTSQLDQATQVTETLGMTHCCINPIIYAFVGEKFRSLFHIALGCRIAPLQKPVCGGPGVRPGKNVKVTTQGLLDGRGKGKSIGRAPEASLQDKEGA

For assay [2], the target named is T1, C-C chemokine receptor type 2. Nature of the assay: Displacement of [125I]-CCL2 from human CCR2 receptor expressed in human U2OS cell membrane at 1 uM relative to control. The class given is cell membranes. Put shortly:
as §1
Target sequence in this assay (P41597 whole entry, looked up): as the sequence (P41597 whole entry) above

Assay [3] has the same target. Nature of the assay: Displacement of [3H]INCB3344 from human CCR2 receptor expressed in human U2OS cell membrane assessed as kinetic rate index at Ki by dual-point competition association assay relative to control.
Target sequence in this assay (P41597 whole entry, looked up): as the sequence (P41597 whole entry) above
Assay [4] shares this target. The assay is described as follows: Displacement of [3H]INCB3344 from human CCR2 receptor expressed in human U2OS cell membrane assessed as residence time.
Target sequence in this assay (P41597 whole entry, looked up): as the sequence (P41597 whole entry) above

In general, Ki refers to a measure of affinity in units of concentration, obtained from inhibition or displacement. Read a low Ki as tighter binding. Molecule `CC(C)[C@]1(C(=O)NCc2cc(C(F)(F)F)cc(C(F)(F)F)c2)CC[C@@H](NCCCc2ccccc2)C1` gave an inhibition constant Ki in assay [1] of 134 nM.
Usually inhibition stands for how much of the control response was suppressed. Low values mean a weak effect, high ones a strong effect. Regarding `Cc1cccc2c1CCC2N[C@@H]1CC[C@@](C(=O)NCc2cc(C(F)(F)F)cc(C(F)(F)F)c2)(C(C)C)C1` (some centres undefined), in assay [2], the inhibition amounted to 26%.
In the case of `Cc1ccc2c(c1)C(N[C@@H]1CC[C@@](C(=O)NCc3cc(C(F)(F)F)cc(C(F)(F)F)c3)(C(C)C)C1)CC2` (some centres undefined), the affinity in assay [1] corresponds to a Ki of 55 nM. In addition, the Ratio in assay [3] was found to be 0.8.
Take `CC(C)[C@]1(C(=O)NCc2cc(C(F)(F)F)cc(C(F)(F)F)c2)CC[C@@H](NC2CCc3cc(Br)ccc32)C1` (single isomer, unassigned; diastereomer 1) [listing 1 of 2 here]: in assay [4], the TIME was found to be 2.25 h.
As to `CC(C)[C@]1(C(=O)NCc2cc(C(F)(F)F)cc(C(F)(F)F)c2)CC[C@@H](NC2CCc3cc4c(cc32)OCO4)C1` (some centres undefined), the Ki in assay [1] is 6.3 nM. Moreover, the Ratio in assay [3] stood at 0.6.
For the molecule `CC(C)[C@]1(C(=O)NCc2cc(C(F)(F)F)cc(C(F)(F)F)c2)CC[C@@H](NC2CCc3cc(Br)ccc32)C1` (stereo in doubt; 22b) [listing 1 of 2 here], the TIME in assay [4] came to 1.28 h.
Consider `CC(C)[C@]1(C(=O)NCc2cc(C(F)(F)F)cc(C(F)(F)F)c2)CC[C@@H](NC2CCc3c(O)cccc32)C1` (some centres undefined), for which the affinity in assay [1], expressed as Ki, was 86 nM. The Ratio in assay [3] amounted to 0.6.
The matching figures for `CC(C)[C@]1(C(=O)NCc2cc(C(F)(F)F)cc(C(F)(F)F)c2)CC[C@@H](NC2CCCc3c(O)cccc32)C1` (some centres undefined): 35 nM and 0.8.
The like results for `CC(C)[C@]1(C(=O)NCc2cc(C(F)(F)F)cc(C(F)(F)F)c2)CC[C@@H](NC2CCc3c(C#N)cccc32)C1` (some centres undefined) were, in that order, 70 nM and 0.8.
The matching figures for `CC(C)[C@]1(C(=O)NCc2cc(C(F)(F)F)cc(C(F)(F)F)c2)CC[C@@H](NC2CCc3cc(O)ccc32)C1` (some centres undefined): 29 nM and 0.7.
`CC(C)[C@]1(C(=O)NCc2cc(C(F)(F)F)cc(C(F)(F)F)c2)CC[C@@H](NC2CCc3ccc(C#N)cc32)C1` (some centres undefined) displayed a Ki in assay [1] of 54 nM. Besides, in assay [3], the Ratio came out at 0.6.
In turn, `CC(C)[C@]1(C(=O)NCc2cc(C(F)(F)F)cc(C(F)(F)F)c2)CC[C@@H](NC2CCCc3c(C(=O)O)cccc32)C1` (some centres undefined) showed an inhibition in assay [2] of 0%.
As to `CC(C)[C@]1(C(=O)NCc2cc(C(F)(F)F)cc(C(F)(F)F)c2)CC[C@@H](NC2CCc3cc(Br)ccc32)C1` (mixture of isomers) [listing 1 of 2 here], the TIME in assay [4] is 1.57 h. Moreover, the Ratio in assay [3] worked out at 1.1.
On to `CC(C)[C@]1(C(=O)NCc2cc(C(F)(F)F)cc(C(F)(F)F)c2)CC[C@@H](NC2CCCc3c(Br)cccc32)C1` (some centres undefined), for which the inhibition in assay [2] came to 48%.
`CC(C)[C@]1(C(=O)NCc2cc(C(F)(F)F)cc(C(F)(F)F)c2)CC[C@@H](NCc2ccccc2)C1` returned a Ki in assay [1] of 437 nM.
The molecule `CC(C)[C@]1(C(=O)NCc2cc(C(F)(F)F)cc(C(F)(F)F)c2)CC[C@@H](NC2CCc3ccccc32)C1` (some centres undefined) had a Ki in assay [1] of 50 nM. The TIME in assay [4] was 0.158 h. Besides, the Ratio in assay [3] was determined as 0.7.
`COc1ccc2c(c1OC)CCC2N[C@@H]1CC[C@@](C(=O)NCc2cc(C(F)(F)F)cc(C(F)(F)F)c2)(C(C)C)C1` (some centres undefined): the Ki in assay [1] worked out at 130 nM.
In assay [2], `COc1cccc2c1CCC2N[C@@H]1CC[C@@](C(=O)NCc2cc(C(F)(F)F)cc(C(F)(F)F)c2)(C(C)C)C1` (some centres undefined) showed an inhibition of 30%.
As for `CC(C)[C@]1(C(=O)NCc2cc(C(F)(F)F)cc(C(F)(F)F)c2)CC[C@@H](NC2CCCc3ccccc32)C1` (some centres undefined), in assay [1], the Ki is 33 nM. For the same molecule, the TIME in assay [4] was determined as 0.0933 h. Further, the Ratio in assay [3] was determined as 0.6.
Consider `CC(C)[C@]1(C(=O)NCc2cc(C(F)(F)F)cc(C(F)(F)F)c2)CC[C@@H](NC2CCc3cc(F)ccc32)C1` (some centres undefined), for which the inhibition in assay [2] was 30%.
In assay [1], `CC(C)[C@]1(C(=O)NCc2cc(C(F)(F)F)cc(C(F)(F)F)c2)CC[C@@H](NC2CCSCC2)C1` came in with a Ki of 31 nM. Further, the TIME in assay [4] was determined as 0.0717 h.
In turn, `CC(C)[C@]1(C(=O)NCc2cc(C(F)(F)F)cc(C(F)(F)F)c2)CC[C@@H](NC2CCOCC2)C1` registered a Ki in assay [1] of 6.8 nM. In assay [4], the TIME worked out at 0.04 h.
On to `COc1cccc2c1CCCC2N[C@@H]1CC[C@@](C(=O)NCc2cc(C(F)(F)F)cc(C(F)(F)F)c2)(C(C)C)C1` (some centres undefined), for which the Ki in assay [1] turned out to be 27 nM. Besides, the Ratio in assay [3] is 0.7.
`CC(C)[C@]1(C(=O)NCc2cc(C(F)(F)F)cc(C(F)(F)F)c2)CC[C@@H](NCCc2ccccc2)C1`: the Ki in assay [1] was 2400 nM.
As for `CC(C)[C@]1(C(=O)NCc2cc(C(F)(F)F)cc(C(F)(F)F)c2)CC[C@@H](NC2CCCCC2)C1`, in assay [1], the Ki came to 110 nM. Further, in assay [4], the TIME is 0.0317 h.
As to `CC(C)[C@]1(C(=O)NCc2cc(C(F)(F)F)cc(C(F)(F)F)c2)CC[C@@H](NC2CCc3ccc(Cl)cc32)C1` (some centres undefined), in assay [2], the inhibition turned out to be 28%.
As for `CC(C)[C@]1(C(=O)NCc2cc(C(F)(F)F)cc(C(F)(F)F)c2)CC[C@@H](NC2CCc3cc(Br)ccc32)C1` (stereo in doubt; 22b) [listing 2 of 2 here], the inhibition constant (Ki) in assay [1] turned out to be 289 nM.
Still for that read-out and setting: next, `CC(C)[C@]1(C(=O)NCc2cc(C(F)(F)F)cc(C(F)(F)F)c2)CC[C@@H](NC2CCc3cc(Br)ccc32)C1` (mixture of isomers) [listing 2 of 2 here]: 7.2 nM.
`COc1ccc2c(c1)CCC2N[C@@H]1CC[C@@](C(=O)NCc2cc(C(F)(F)F)cc(C(F)(F)F)c2)(C(C)C)C1` (some centres undefined) registered a Ki in assay [1] of 6.1 nM. Besides, in assay [3], the Ratio was 0.6.
In turn, `CC(C)[C@]1(C(=O)NCc2cc(C(F)(F)F)cc(C(F)(F)F)c2)CC[C@@H](NC2CCc3cc(Cl)ccc32)C1` (some centres undefined) gave a Ki in assay [1] of 18 nM. Also, the TIME in assay [4] turned out to be 0.933 h. For the same molecule, the Ratio in assay [3] amounted to 1.1.
On to `CC(C)[C@]1(C(=O)NCc2cc(C(F)(F)F)cc(C(F)(F)F)c2)CC[C@@H](NC2CCc3cc(Br)ccc32)C1` (single isomer, unassigned; diastereomer 1) [listing 2 of 2 here], for which the Ki in assay [1] came to 3.6 nM.
In assay [1], `COc1cc2c(cc1OC)C(N[C@@H]1CC[C@@](C(=O)NCc3cc(C(F)(F)F)cc(C(F)(F)F)c3)(C(C)C)C1)CC2` (some centres undefined) came in with a Ki of 3.9 nM. The Ratio in assay [3] was 0.7.
The matching figures for `CC(C)[C@]1(C(=O)NCc2cc(C(F)(F)F)cc(C(F)(F)F)c2)CC[C@@H](NC2CCc3c(N)cccc32)C1` (some centres undefined): 43 nM and 0.8.
